pIC50: −log10 of the molar value.
Legend:
Plasmodium falciparum = test: Antimalarial activity against chloroquine-resistant Plasmodium falciparum W2; type: functional, organism-based
[1] = Toxicity in Swiss mouse after 10 days; type: organism-based; details: in vivo
Method in brief: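 Acute toxicity: a single drug injection into four non-infected random-bred Swiss mice, with deaths recorded 10 days after injection.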

Plasmodium berghei = test: Antimalarial activity against Plasmodium berghei infected Swiss mice (Mus musculus) by intraperitoneal dose; type: functional; details: ip
Method in brief: (§1)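 Infected mice dosed i.p. once daily for 4 days, with the first dose 1 h after i.p. inoculation with parasites. ED50 is the dose giving 50% inhibition of parasite growth versus vehicle-treated controls (equal volume of vehicle), read from a plot of activity (% of control) against log dose. P. berghei is the sensitive strain and P. yoelii nigeriensis the multidrug-resistant strain.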

[2] = tested on: Plasmodium yoelii nigeriensis; test: Antimalarial activity against Plasmodium yoelii nigeriensis infected Swiss mice (Mus musculus) by intraperitoneal dose; type: functional; details: ip; method in brief: as §1
[3] = Therapeutic index, ratio of LD50 for Swiss mice (Mus musculus) to […] for Plasmodium berghei infected Swiss mice (Mus musculus); details: read-out: Ratio LD50/ED50
Method in brief: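 Ratio of acute LD50 to P. berghei ED50 in mice. LD50: one injection into four non-infected random-bred Swiss mice, deaths scored at 10 days. ED50: i.p. dosing once daily for 4 days, starting 1 h after i.p. parasite inoculation. Parasite growth inhibition is taken against vehicle-treated controls, and the value is read from % of control versus log dose.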

Mastomys coucha = test: Toxicity against Mastomys coucha assessed as methemoglobin levels at 15 mg/kg after 3 days; type: organism-based; set-up: dose 15 mg/kg; details: in vivo, 72 h
Method in brief: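 Mastomys coucha dosed at 15 mg/kg per day for 3 days, then blood methemoglobin measured as % MetHb. A vehicle group served as control. Values are mean±SEM per group from a set of three experiments.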

| Structure (SMILES) | pIC50 (Plasmodium falciparum) | LD50 at 240 h [1] [mg/kg] | ED50 (Plasmodium berghei) [mg/kg] | ED50 [2] [mg/kg] | selectivity ratio [3] | Activity (Mastomys coucha) [%] |
| --- | --- | --- | --- | --- | --- | --- |
| COc1cc(NC(C)(C)CCCN)c2nc(OC)ccc2n1 | 7.48 | > 200 | 1.6 | 2 | > 125 | 0.13 |
| COc1cc(NC2(CCCN)CC2)c2ncccc2n1 | 7.24 | 145 | 1.6 | 1.4 | 91 | 0.1 |
| COc1ccc2nc(OC(C)C)cc(NC3(CCCN)CC3)c2n1 | 7.33 | > 200 | 0.31 | 0.41 | > 645 | -0.12 |
| CC(C)Oc1cc(NC(C)(C)CCCN)c2ncccc2n1 | 6.96 | 167 | 0.33 | 0.28 | 506 | -0.15 |
| COc1cc(NC(C)(C)CCCN)c2nc(C(F)(F)F)ccc2n1 | 7.68 | > 200 | 1.5 | 1.7 | > 133 | -0.11 |
| COc1cc(NC(C)CCCN)c2ncccc2c1 (stereo unspecified) [PRIMAQUINE] | < 5.00 | 55 | – | – | – | 3.4 |
| CCOc1cc(NC2(CCCN)CC2)c2nc(OC)ccc2n1 | 7.35 | > 200 | 0.72 | 0.65 | > 278 | -0.1 |
| CC(C)Oc1cc(NC2(CCCN)CC2)c2nc(C(F)(F)F)ccc2n1 | 7.26 | > 200 | 0.26 | 0.23 | > 769 | 0.14 |
| COc1cc(NC(C)(C)CCCN)c2ncccc2n1 | 7.19 | 130 | 1.8 | 2.1 | 72 | 0.1 |
| CCOc1cc(NC2(CCCN)CC2)c2nc(C(F)(F)F)ccc2n1 | 7.24 | > 200 | 0.75 | 0.68 | > 267 | 0.095 |
| CC(C)Oc1cc(NC2(CCCN)CC2)c2ncccc2n1 | 7.00 | 175 | 0.29 | 0.38 | 603 | -0.1 |
| CCOc1cc(NC(C)(C)CCCN)c2ncccc2n1 | 7.11 | 155 | 0.95 | 0.89 | 163 | -0.12 |
| CCN(CC)CCCC(C)Nc1ccnc2cc(Cl)ccc12 (stereo unspecified) [CHLOROQUINE] | – | – | 2 | – | – | – |
| CCOc1cc(NC2(CCCN)CC2)c2ncccc2n1 | 7.14 | 161 | 0.88 | 1 | 183 | -0.12 |

Source: ChEMBL document CHEMBL1137548, “Synthesis and evaluation of naphthyridine compounds as antimalarial agents” (Bioorg Med Chem Lett, 2007)
